Laboratory results as given in ChEMBL document CHEMBL1149415, “Discovery and structure-activity relationship of antagonists of B-cell lymphoma 2 family proteins with chemopotentiation activity in vitro and in vivo” (J Med Chem, 2006).

Assays:
[1] = biological target: T1, Bcl-2-like protein 1 (Homo sapiens, UniProt Q07817); test: Binding affinity to Bcl-XL by fluorescence polarization assay
[2] = biological target: Apoptosis regulator Bcl-2 (Homo sapiens, UniProt P10415); test: Binding affinity to Bcl2 by fluorescence polarization assay
Sequence of Apoptosis regulator Bcl-2 (P10415 whole entry): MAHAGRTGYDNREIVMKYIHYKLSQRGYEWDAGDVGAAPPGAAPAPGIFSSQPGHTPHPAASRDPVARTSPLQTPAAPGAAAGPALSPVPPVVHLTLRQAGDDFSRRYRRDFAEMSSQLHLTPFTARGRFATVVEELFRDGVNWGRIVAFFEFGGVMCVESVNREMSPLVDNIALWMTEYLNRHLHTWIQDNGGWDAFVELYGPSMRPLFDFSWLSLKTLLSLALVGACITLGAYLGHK

[3] = biological target: T1, Bcl-2-like protein 1; test: Activity towards mouse FL5.12 cell line transfected with Bcl-XL in presence of 3% fetal bovine serum; format: functional
Outline: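 Bcl-XL-transfected murine FL5.12 (IL-3 dependent) grown in RPMI with 10% FBS and WEHI-3B conditioned medium as the IL-3 source. Switched to IL-3-depleted, FBS-free medium for 2 days. Then placed in gelatin assay medium (3.4 mg/mL bovine gelatin) or 3% FBS assay medium. Serial compound dilutions added for 24 h. Viability read by MTS or CellTiter-Glo; duplicate values per determination; EC50.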

[4] = biological target: T1, Bcl-2-like protein 1; test: Binding affinity to Bcl-XL in 1% human serum by fluorescence polarization assay
[5] = biological target: T1, Bcl-2-like protein 1; test: Binding affinity to Bcl-XL in 10% human serum by fluorescence polarization assay
Outline: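 Competitive fluorescence polarization: serial compound dilutions compete with 30 nM f-Bad peptide (FITC-labelled) for 60 nM Bcl-XL. Human serum at 10% added to the assay buffer. Duplicate values per determination; Ki calculated.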

[6] = biological target: Albumin (Homo sapiens, UniProt P02768); test: Binding affinity for human serum albumin domain III
Sequence of Albumin (P02768 whole entry, the tested form may be a part): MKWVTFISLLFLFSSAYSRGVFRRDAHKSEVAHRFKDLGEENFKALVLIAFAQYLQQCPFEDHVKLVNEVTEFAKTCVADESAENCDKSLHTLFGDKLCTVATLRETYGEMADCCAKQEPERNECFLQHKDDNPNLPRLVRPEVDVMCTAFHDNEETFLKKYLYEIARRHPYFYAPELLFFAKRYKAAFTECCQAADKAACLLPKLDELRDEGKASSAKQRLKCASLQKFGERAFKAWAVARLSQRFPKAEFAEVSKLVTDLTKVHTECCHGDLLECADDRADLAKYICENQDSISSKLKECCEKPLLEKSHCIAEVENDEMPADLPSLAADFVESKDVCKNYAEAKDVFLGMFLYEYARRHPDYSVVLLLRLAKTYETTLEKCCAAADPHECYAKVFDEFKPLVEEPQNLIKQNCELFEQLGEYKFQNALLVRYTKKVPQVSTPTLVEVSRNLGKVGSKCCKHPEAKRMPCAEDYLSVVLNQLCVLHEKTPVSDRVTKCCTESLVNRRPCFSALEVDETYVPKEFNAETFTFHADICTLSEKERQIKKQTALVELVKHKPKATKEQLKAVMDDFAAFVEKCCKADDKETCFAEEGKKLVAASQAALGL

T1 sequence (Q07817 whole entry): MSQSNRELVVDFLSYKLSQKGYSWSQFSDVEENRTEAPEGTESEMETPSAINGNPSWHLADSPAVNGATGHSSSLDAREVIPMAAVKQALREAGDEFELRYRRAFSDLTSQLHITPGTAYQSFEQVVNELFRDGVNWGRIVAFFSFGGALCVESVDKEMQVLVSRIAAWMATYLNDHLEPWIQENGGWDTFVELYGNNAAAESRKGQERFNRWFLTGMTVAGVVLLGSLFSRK

| SMILES | Ki [1] [nM] | Ki [2] [nM] | EC50 [3] [nM] | Ki [4] [nM] | Ki [5] [nM] | Kd [6] [nM] |
| --- | --- | --- | --- | --- | --- | --- |
| CC1(C)CCN(c2ccc(C(=O)NS(=O)(=O)c3ccc(N[C@H](CCCCN)CSc4ccccc4)c([N+](=O)[O-])c3)cc2)CC1 | 1 | 231 | 20800 | 256 | – | – |
| CC(=O)N1CCN(c2ccc(C(=O)NS(=O)(=O)c3ccc(NCCSc4ccccc4)c([N+](=O)[O-])c3)cc2)CC1 | 894 | > 10000 | – | 2970 | – | – |
| COc1cc(CCCO)ccc1-c1ccc(C(=O)NS(=O)(=O)c2ccc(NCCSc3ccccc3)c([N+](=O)[O-])c2)cc1 | 21.5 | 721 | – | 2960 | – | – |
| COc1cc(CCCN2CCOCC2)ccc1-c1ccc(C(=O)NS(=O)(=O)c2ccc(N[C@@H](CCN(C)C)CSc3ccccc3)c([N+](=O)[O-])c2)cc1 | 250 | 2160 | 59200 | 1140 | – | – |
| COc1cc(CCC(=O)N(C)C)ccc1-c1ccc(C(=O)NS(=O)(=O)c2ccc(NCCSc3ccccc3)c([N+](=O)[O-])c2)cc1 | 38.9 | 400 | – | 1000 | – | – |
| O=C(NS(=O)(=O)c1ccc(NCCSc2ccccc2)c([N+](=O)[O-])c1)c1ccc(N2CCOCC2)cc1 | 1080 | > 10000 | – | > 10000 | – | – |
| COc1cc(CCCN2CCOCC2)ccc1-c1ccc(C(=O)NS(=O)(=O)c2ccc(NCCSc3ccccc3)c([N+](=O)[O-])c2)cc1 | 10.4 | 402 | – | 580 | 4300 | – |
| CC1(C)CCN(c2ccc(C(=O)NS(=O)(=O)c3ccc(N[C@@H](CCN4CCOCC4)CSc4ccccc4)c([N+](=O)[O-])c3)cc2)CC1 | 75 | 732 | 9310 | 6050 | – | – |
| CC(C)(C)OC(=O)N1CCN(c2ccc(C(=O)NS(=O)(=O)c3ccc(NCCSc4ccccc4)c([N+](=O)[O-])c3)cc2)CC1 | 396 | 2880 | – | 3350 | – | – |
| COc1cc(CCCN2CCOCC2)ccc1-c1ccc(C(=O)NS(=O)(=O)c2ccc(N[C@H](CCN(C)C)CSc3ccccc3)c([N+](=O)[O-])c2)cc1 | < 0.5 | 116 | 2080 | 148 | – | 94000 |
| CC1(C)CCN(c2ccc(C(=O)NS(=O)(=O)c3ccc(NCCSc4ccccc4)c([N+](=O)[O-])c3)cc2)CC1 | 19 | 192 | – | 652 | – | – |
| CN(C)CCCC[C@H](CSc1ccccc1)Nc1ccc(S(=O)(=O)NC(=O)c2ccc(N3CCC(C)(C)CC3)cc2)cc1[N+](=O)[O-] | 1.2 | 73 | 3890 | 174 | – | – |
| COc1cc(CCCN(C)C)ccc1-c1ccc(C(=O)NS(=O)(=O)c2ccc(NCCSc3ccccc3)c([N+](=O)[O-])c2)cc1 | 106 | 1230 | – | 730 | 5660 | – |
| COc1cc(CC(=O)N(C)C)ccc1-c1ccc(C(=O)NS(=O)(=O)c2ccc(NCCSc3ccccc3)c([N+](=O)[O-])c2)cc1 | 251 | > 10000 | – | > 10000 | – | – |
| COc1cc(CCCN2CCOCC2)ccc1-c1ccc(C(=O)NS(=O)(=O)c2ccc(N[C@H](CCCN(C)C)CSc3ccccc3)c([N+](=O)[O-])c2)cc1 | 0.9 | 317 | 8600 | 71 | – | – |
